≈ marks a conversion by molar mass, not a printed value.
Tests used:
Format in all cases: functional
Escherichia coli = experiment: Antibacterial activity against Escherichia coli ATCC 25922 after 3 to 4 days by serial plate dilution method; settings: for MIC: Escherichia coli, ATCC 25922
Pseudomonas aeruginosa = experiment: Antibacterial activity against Pseudomonas aeruginosa ATCC 27853 after 3 to 4 days by serial plate dilution method; settings: for MIC: Pseudomonas aeruginosa, ATCC 27853
Klebsiella pneumoniae = experiment: Antibacterial activity against recultured Klebsiella pneumoniae after 3 to 4 days by serial plate dilution method; settings: for MIC: Klebsiella pneumoniae
[1] = tested on: Mycobacterium tuberculosis; experiment: Antituberculosis activity against Mycobacterium tuberculosis H37Rv ATCC 27294 after 7 days using resazurin dye by broth microdilution assay; settings: H37Rv ATCC 27294, 168 h
Procedure, shortened: (§1)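 M. tuberculosis H37Rv grown in Middlebrook 7H9 with 10% OADC and 0.5% glycerol, adjusted to McFarland 1.0. Compounds were dissolved in DMF as stocks and tested at final levels of 1.56, 3.12, 6.25, 12.5, 25 and 50 in 96-well REMA. Controls were DMF-only, growth, rifampicin and isoniazid. After 7 days at 37 °C, 0.01% resazurin was added for 24 h and the colour change read.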

Staphylococcus aureus = experiment: Antibacterial activity against Staphylococcus aureus ATCC 25923 after 3 to 4 days by serial plate dilution method; settings: for MIC: Staphylococcus aureus, ATCC 25923
[2] = tested on: Mycobacterium tuberculosis; experiment: Antituberculosis activity against Mycobacterium tuberculosis at MIC concentration after 7 days using resazurin dye by broth microdilution assay; procedure, shortened: as §1

Row | SMILES | diameter of the inhibition zone (DIZ) (Escherichia coli) [mm] | MIC (Escherichia coli) [µg/mL] | diameter of the inhibition zone (DIZ) (Pseudomonas aeruginosa) [mm] | MIC (Pseudomonas aeruginosa) [µg/mL] | diameter of the inhibition zone (DIZ) (Klebsiella pneumoniae) [mm] | MIC (Klebsiella pneumoniae) [µg/mL] | MIC [1] [µM] | diameter of the inhibition zone (DIZ) (Staphylococcus aureus) [mm] | MIC (Staphylococcus aureus) [µg/mL] | inhibition (INH) [2] [%]
1 | Oc1cc(F)ccc1/C=N/Nc1cc(C(F)(F)F)nc2c(C(F)(F)F)cccc12 | 22 | 6.25 (≈ 15 µM) | 12 | 12.5 (≈ 30 µM) | 13 | 12.5 (≈ 30 µM) | > 50 | 13 | 12.5 (≈ 30 µM) | –
2 | FC(F)C(F)(F)Oc1cccc(/C=N/Nc2cc(C(F)(F)F)nc3c(C(F)(F)F)cccc23)c1 | 21 | 6.25 (≈ 12.5 µM) | 26 | 6.25 (≈ 12.5 µM) | 18 | 6.25 (≈ 12.5 µM) | 12.5 (≈ 6.24 µg/mL) | 22 | 6.25 (≈ 12.5 µM) | <90
3 | COc1ccc(/C=N/Nc2cc(C(F)(F)F)nc3c(C(F)(F)F)cccc23)cc1O | 13 | 12.5 (≈ 29.1 µM) | 15 | 12.5 (≈ 29.1 µM) | 12 | 12.5 (≈ 29.1 µM) | 12.5 (≈ 5.37 µg/mL) | 14 | 12.5 (≈ 29.1 µM) | <90
4 | COc1ccc(/C=N/Nc2cc(C(F)(F)F)nc3c(C(F)(F)F)cccc23)c(F)c1 | 25 | 6.25 (≈ 14.5 µM) | 24 | 6.25 (≈ 14.5 µM) | 22 | 6.25 (≈ 14.5 µM) | 6.25 (≈ 2.7 µg/mL) | 23 | 6.25 (≈ 14.5 µM) | 95
5 | FC(F)(F)c1cc(N/N=C/c2cccs2)c2cccc(C(F)(F)F)c2n1 | <10 | 50 (≈ 128 µM) | <10 | 50 (≈ 128 µM) | <10 | 50 (≈ 128 µM) | > 50 | <10 | 50 (≈ 128 µM) | –
6 | FC(F)(F)c1cc(N/N=C/c2cccnc2)c2cccc(C(F)(F)F)c2n1 | 24 | 6.25 (≈ 16.3 µM) | 25 | 6.25 (≈ 16.3 µM) | 20 | 6.25 (≈ 16.3 µM) | 12.5 (≈ 4.8 µg/mL) | 22 | 6.25 (≈ 16.3 µM) | <90
7 | FC(F)(F)c1cc(N/N=C/C2CCCCC2)c2cccc(C(F)(F)F)c2n1 | 25 | 6.25 (≈ 16.1 µM) | 23 | 6.25 (≈ 16.1 µM) | 19 | 6.25 (≈ 16.1 µM) | 6.25 (≈ 2.43 µg/mL) | 24 | 6.25 (≈ 16.1 µM) | 95
8 | FC(F)(F)Oc1cccc(/C=N/Nc2cc(C(F)(F)F)nc3c(C(F)(F)F)cccc23)c1 | 24 | 6.25 (≈ 13.4 µM) | 26 | 6.25 (≈ 13.4 µM) | 20 | 6.25 (≈ 13.4 µM) | 12.5 (≈ 5.84 µg/mL) | 21 | 6.25 (≈ 13.4 µM) | <90
9 | CCCCCCC/C=N/Nc1cc(C(F)(F)F)nc2c(C(F)(F)F)cccc12 | 24 | 6.25 (≈ 15.4 µM) | 14 | 12.5 (≈ 30.8 µM) | 12 | 12.5 (≈ 30.8 µM) | 6.25 (≈ 2.53 µg/mL) | 12 | 12.5 (≈ 30.8 µM) | 95
10 | FC(F)(F)c1cc(N/N=C/c2cocc2Br)c2cccc(C(F)(F)F)c2n1 | <10 | 50 (≈ 111 µM) | <10 | 50 (≈ 111 µM) | <10 | 50 (≈ 111 µM) | > 50 | <10 | 50 (≈ 111 µM) | –
11 | FC(F)(F)c1cc(N/N=C/c2c[nH]cn2)c2cccc(C(F)(F)F)c2n1 | 25 | 6.25 (≈ 16.7 µM) | 23 | 6.25 (≈ 16.7 µM) | 18 | 6.25 (≈ 16.7 µM) | 3.12 (≈ 1.16 µg/mL) | 24 | 6.25 (≈ 16.7 µM) | 99
12 | Cn1cc(Cl)c(/C=N/Nc2cc(C(F)(F)F)nc3c(C(F)(F)F)cccc23)n1 | 24 | 6.25 (≈ 14.8 µM) | 28 | 6.25 (≈ 14.8 µM) | 18 | 6.25 (≈ 14.8 µM) | 6.25 (≈ 2.64 µg/mL) | 22 | 6.25 (≈ 14.8 µM) | 95
13 | FC(F)(F)c1cc(N/N=C/c2ccc3c(c2)CCO3)c2cccc(C(F)(F)F)c2n1 | 21 | 6.25 (≈ 14.7 µM) | 15 | 12.5 (≈ 29.4 µM) | 12 | 12.5 (≈ 29.4 µM) | 25 (≈ 10.6 µg/mL) | 14 | 12.5 (≈ 29.4 µM) | –
14 | CC(=O)OCc1ccc(/C=N/Nc2cc(C(F)(F)F)nc3c(C(F)(F)F)cccc23)o1 | 20 | 6.25 (≈ 14 µM) | 14 | 12.5 (≈ 28.1 µM) | 11 | 12.5 (≈ 28.1 µM) | > 50 | 10 | 12.5 (≈ 28.1 µM) | –
15 | COc1ccc2[nH]cc(/C=N/Nc3cc(C(F)(F)F)nc4c(C(F)(F)F)cccc34)c2c1 | 23 | 6.25 (≈ 13.8 µM) | 25 | 6.25 (≈ 13.8 µM) | 20 | 6.25 (≈ 13.8 µM) | 25 (≈ 11.3 µg/mL) | 22 | 6.25 (≈ 13.8 µM) | –
16 | N#Cc1cccc(NC(=O)NNc2cc(C(F)(F)F)nc3c(C(F)(F)F)cccc23)c1 | <10 | 50 (≈ 114 µM) | <10 | 50 (≈ 114 µM) | <10 | 50 (≈ 114 µM) | 25 (≈ 11 µg/mL) | <10 | 50 (≈ 114 µM) | –
17 | CCCCCNC(=O)NNc1cc(C(F)(F)F)nc2c(C(F)(F)F)cccc12 | 10 | 12.5 (≈ 30.6 µM) | 14 | 12.5 (≈ 30.6 µM) | <10 | 50 (≈ 122 µM) | 25 (≈ 10.2 µg/mL) | 10 | 12.5 (≈ 30.6 µM) | –
18 | Fc1ccccc1NC(=S)NNc1cc(C(F)(F)F)nc2c(C(F)(F)F)cccc12 | <10 | 50 (≈ 112 µM) | <10 | 50 (≈ 112 µM) | <10 | 50 (≈ 112 µM) | > 50 | <10 | 50 (≈ 112 µM) | –
19 | COCCNC(=S)NNc1cc(C(F)(F)F)nc2c(C(F)(F)F)cccc12 | 10 | 12.5 (≈ 30.3 µM) | 12 | 12.5 (≈ 30.3 µM) | <10 | 50 (≈ 121 µM) | 25 (≈ 10.3 µg/mL) | 11 | 12.5 (≈ 30.3 µM) | –
20 | CC1=NN(c2cc(C(F)(F)F)nc3c(C(F)(F)F)cccc23)C(=O)C1 | 22 | 6.25 (≈ 17.3 µM) | 25 | 6.25 (≈ 17.3 µM) | 20 | 6.25 (≈ 17.3 µM) | – | 24 | 6.25 (≈ 17.3 µM) | –
21 | O=C1CC(CCc2ccc3c(c2)OCO3)=NN1c1cc(C(F)(F)F)nc2c(C(F)(F)F)cccc12 | 21 | 6.25 (≈ 12.6 µM) | 24 | 6.25 (≈ 12.6 µM) | 22 | 6.25 (≈ 12.6 µM) | – | 22 | 6.25 (≈ 12.6 µM) | –
22 | O=C1CC(c2ccccc2)=NN1c1cc(C(F)(F)F)nc2c(C(F)(F)F)cccc12 | 10 | 12.5 (≈ 29.5 µM) | 12 | 12.5 (≈ 29.5 µM) | 10 | 12.5 (≈ 29.5 µM) | – | 18 | 6.25 (≈ 14.8 µM) | –
23 | O=C1CC(c2ccncc2)=NN1c1cc(C(F)(F)F)nc2c(C(F)(F)F)cccc12 | 10 | 12.5 (≈ 29.5 µM) | 12 | 12.5 (≈ 29.5 µM) | 10 | 12.5 (≈ 29.5 µM) | – | 20 | 6.25 (≈ 14.7 µM) | –
24 | O=C(O)c1cn(C2CC2)c2cc(N3CCNCC3)c(F)cc2c1=O [CIPROFLOXACIN] | 28 | – | 31 | – | 24 | 3.12 (≈ 9.42 µM) | – | 26 | – | –
25 | NNC(=O)c1ccncc1 [ISONIAZID] | – | – | – | – | – | – | 1.5 (≈ 0.206 µg/mL) | – | – | 95
26 | CO[C@H]1/C=C/O[C@@]2(C)Oc3c(C)c(O)c4c(O)c(c(/C=N/N5CCN(C)CC5)c(O)c4c3C2=O)NC(=O)/C(C)=C\C=C\[C@H](C)[C@H](O)[C@@H](C)[C@@H](O)[C@@H](C)[C@H](OC(C)=O)[C@@H]1C [RIFAMPIN] | – | – | – | – | – | – | 0.5 (≈ 0.411 µg/mL) | – | – | 99

— ChEMBL document CHEMBL1208682, “New quinoline derivatives: synthesis and investigation of antibacterial and antituberculosis properties” (2010)
